Data set [1] concerns the target T1, Histamine H3 receptor (Homo sapiens, UniProt Q9Y5N1). Briefly: Displacement of [3H]N-alpha-methylhistamine from human histamine H3 receptor expressed in SK-N-MC cells. It is filed as cell-based. The method, boiled down: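 Membranes prepared from SK-N-MC cells expressing human H3 receptor, homogenized in 50 mM Tris/5 mM EDTA, pH 7.4. Incubated with 0.8 nM [3H]-N-alpha-methylhistamine ± compound, 60 min, 25 °C. Filtration over polyethylenimine-treated glass fiber filters with four ice-cold washes. Nonspecific binding defined with 10 µM histamine.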

Data set [2] has as its target T1, Histamine H3 receptor. Nature of the data set: Antagonist activity at human histamine H3 receptor expressed in SK-N-MC cells assessed as inhibition of forskolin-stimulated cAMP accumulation treated 10 min before histamine challenge. The following applies: read-out: pA2 (converted). It is filed as functional, cell-based. A digest of the protocol:
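SK-N-MC sublines stably carrying human H3 receptor plus a beta-galactosidase reporter driven by multiple cAMP responsive elements. Antagonist added 10 min before histamine; forskolin (5 µM final) 5 min after histamine; 6 h at 37 °C. Lysis, then chlorophenol red beta-D-galactopyranoside substrate, absorbance 570 nm. pA2 from Schild regression of rightward shifts in histamine curves; mean of at least three determinations.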
In general terms: Changes in cAMP serve as a functional read-out for many G protein-coupled receptors.

In a further data set the target is Cytochrome P450 2D6 (Homo sapiens, UniProt P10635). Briefly: Inhibition of CPY2D6 at >40 uM.
Cytochrome P450 2D6, sequence (P10635 whole entry): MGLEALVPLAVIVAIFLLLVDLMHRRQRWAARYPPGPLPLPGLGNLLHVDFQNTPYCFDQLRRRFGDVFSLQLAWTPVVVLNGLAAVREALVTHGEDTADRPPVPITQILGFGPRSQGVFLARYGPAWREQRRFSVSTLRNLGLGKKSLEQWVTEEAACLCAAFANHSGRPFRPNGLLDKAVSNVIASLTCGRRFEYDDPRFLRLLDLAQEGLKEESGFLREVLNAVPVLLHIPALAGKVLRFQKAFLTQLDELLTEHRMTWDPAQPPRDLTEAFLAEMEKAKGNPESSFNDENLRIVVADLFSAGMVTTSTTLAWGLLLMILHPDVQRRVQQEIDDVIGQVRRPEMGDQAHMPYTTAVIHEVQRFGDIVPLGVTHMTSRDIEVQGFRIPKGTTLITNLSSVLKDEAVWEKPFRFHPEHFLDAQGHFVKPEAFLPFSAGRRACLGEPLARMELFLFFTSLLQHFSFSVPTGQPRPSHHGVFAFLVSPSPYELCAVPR
For data set [3], the system named is Rattus norvegicus. Briefly: Ex vivo histamine H3 receptor occupancy in rat striatum at 30 mg/kg, po after 1 hr. It is filed as functional. The method, boiled down:
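Ex vivo autoradiography in rat striatum, coronal sections, using [3H]-R-alpha-methylhistamine as radioligand. Oral dosing at 0.1, 0.3, 1, 3, 10 or 30 mg/kg; brains taken 1 h post-dose to measure H3 receptor occupancy.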

A further data set addresses Cytochrome P450 2C9 (Homo sapiens, UniProt P11712). Nature of the data set: Inhibition of CPY2C9 at >40 uM.
The target of the next data set is Cytochrome P450 3A4 (Homo sapiens, UniProt P08684). Briefly: Inhibition of CPY3A4 at >40 uM.
Cytochrome P450 3A4, sequence (P08684 whole entry): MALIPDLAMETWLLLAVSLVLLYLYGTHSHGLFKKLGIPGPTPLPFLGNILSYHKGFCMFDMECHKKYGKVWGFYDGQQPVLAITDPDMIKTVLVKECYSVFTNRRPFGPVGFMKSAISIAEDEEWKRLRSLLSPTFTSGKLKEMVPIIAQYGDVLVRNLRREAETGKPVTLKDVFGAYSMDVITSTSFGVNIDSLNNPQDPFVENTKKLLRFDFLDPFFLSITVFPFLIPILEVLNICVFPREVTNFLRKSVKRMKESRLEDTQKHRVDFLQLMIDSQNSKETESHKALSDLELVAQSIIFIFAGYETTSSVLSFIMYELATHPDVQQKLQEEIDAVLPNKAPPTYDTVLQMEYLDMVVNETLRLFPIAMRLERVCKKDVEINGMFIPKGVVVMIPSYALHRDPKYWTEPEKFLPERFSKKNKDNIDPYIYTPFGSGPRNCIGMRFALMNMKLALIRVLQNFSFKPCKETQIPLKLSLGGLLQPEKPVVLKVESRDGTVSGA
Data set [4] is described as follows: Half life in po dosed rat. To be noted: in vivo. The class given is ADME, organism-based.
For the next data set, the target named is Cytochrome P450 2C19 (Homo sapiens, UniProt P33261). Briefly: Inhibition of CPY2C19 at >40 uM.
Cytochrome P450 2C19, sequence (P33261 whole entry): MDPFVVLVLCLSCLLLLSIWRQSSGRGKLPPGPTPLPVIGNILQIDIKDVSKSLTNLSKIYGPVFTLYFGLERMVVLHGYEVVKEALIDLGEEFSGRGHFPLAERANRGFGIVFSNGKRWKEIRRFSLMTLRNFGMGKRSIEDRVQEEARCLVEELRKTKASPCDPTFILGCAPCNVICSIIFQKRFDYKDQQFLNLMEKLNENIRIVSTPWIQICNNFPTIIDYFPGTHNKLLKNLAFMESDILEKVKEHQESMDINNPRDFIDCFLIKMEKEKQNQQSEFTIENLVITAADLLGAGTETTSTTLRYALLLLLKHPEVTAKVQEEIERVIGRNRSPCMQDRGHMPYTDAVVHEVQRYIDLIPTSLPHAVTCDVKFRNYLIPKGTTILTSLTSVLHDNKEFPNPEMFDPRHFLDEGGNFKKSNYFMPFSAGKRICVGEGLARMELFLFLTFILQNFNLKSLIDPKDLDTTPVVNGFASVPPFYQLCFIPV
The target of data set [5] is T2, hERG (KCNH2) (Homo sapiens, UniProt Q12809). Briefly: Inhibition of human ERG at 3 uM. The following applies: read-out: Activity.
T2 sequence (Q12809 whole entry): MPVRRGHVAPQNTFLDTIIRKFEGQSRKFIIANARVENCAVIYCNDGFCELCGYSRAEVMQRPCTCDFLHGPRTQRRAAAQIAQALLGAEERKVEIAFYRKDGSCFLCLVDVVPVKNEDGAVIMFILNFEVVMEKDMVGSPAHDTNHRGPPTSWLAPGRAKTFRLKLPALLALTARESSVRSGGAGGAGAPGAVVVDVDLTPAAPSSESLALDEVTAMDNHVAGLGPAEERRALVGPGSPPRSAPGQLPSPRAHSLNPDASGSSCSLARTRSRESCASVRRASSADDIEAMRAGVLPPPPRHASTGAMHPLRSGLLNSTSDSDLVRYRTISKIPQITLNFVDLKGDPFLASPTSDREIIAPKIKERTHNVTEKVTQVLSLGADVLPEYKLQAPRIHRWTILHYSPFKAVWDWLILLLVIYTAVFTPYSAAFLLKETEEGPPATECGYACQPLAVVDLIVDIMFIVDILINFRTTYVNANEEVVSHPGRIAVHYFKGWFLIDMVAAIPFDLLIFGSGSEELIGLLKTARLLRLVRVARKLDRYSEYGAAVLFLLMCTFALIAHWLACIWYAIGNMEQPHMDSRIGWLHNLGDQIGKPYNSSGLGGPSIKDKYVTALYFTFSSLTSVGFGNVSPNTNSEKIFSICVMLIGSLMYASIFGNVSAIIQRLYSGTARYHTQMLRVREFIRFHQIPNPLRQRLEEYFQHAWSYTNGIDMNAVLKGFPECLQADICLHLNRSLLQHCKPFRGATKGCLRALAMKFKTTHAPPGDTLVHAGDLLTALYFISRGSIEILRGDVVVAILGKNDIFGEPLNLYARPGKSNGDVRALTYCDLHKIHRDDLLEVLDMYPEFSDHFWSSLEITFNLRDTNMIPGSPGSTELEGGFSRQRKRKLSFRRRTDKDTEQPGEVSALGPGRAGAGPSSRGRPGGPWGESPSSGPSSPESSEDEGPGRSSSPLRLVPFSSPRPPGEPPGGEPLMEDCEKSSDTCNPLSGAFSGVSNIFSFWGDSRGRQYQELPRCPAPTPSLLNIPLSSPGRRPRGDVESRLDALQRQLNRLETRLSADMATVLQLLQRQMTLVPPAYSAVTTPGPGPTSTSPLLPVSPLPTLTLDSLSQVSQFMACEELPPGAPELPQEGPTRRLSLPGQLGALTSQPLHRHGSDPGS
Data set [6] can be described thus: Oral bioavailability in rat. It is filed as ADME, organism-based. The following applies: in vivo.
Data set [7] relates to Rattus norvegicus. Nature of the data set: Wake promoting activity in Sprague-Dawley rat assessed as decrease in non-rapid eye movement sleep at 10 mg/kg, sc. The class given is functional, organism-based. Details: dose 10 mg/kg. A digest of the protocol: (§1)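 Male adult Sprague-Dawley rats chronically implanted with EEG/EMG electrodes, given 10 mg/kg s.c. or saline vehicle 2 h after light-phase onset. Recording for 8 h, visually scored in 10 s epochs as wake, NREM or REM. Time per 1 h interval as % of recording time; n = 5 animals; vehicle vs compound by paired t-test.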

For data set [8], the system named is Rattus norvegicus. Briefly: Wake promoting activity in Sprague-Dawley rat assessed as effect on rapid eye movement sleep at 10 mg/kg, sc. It is filed as functional, organism-based. Details: dose 10 mg/kg. A digest of the protocol: as §1
The target of the next data set is Histamine H4 receptor (Homo sapiens, UniProt Q9H3N8). Briefly: Displacement of […] from histamine H4 receptor expressed in SK-N-MC cells. It is filed as cell-based. In general terms: Displacement assays read how much labelled ligand stays bound in the presence of the test substance.
Histamine H4 receptor, sequence (Q9H3N8 whole entry): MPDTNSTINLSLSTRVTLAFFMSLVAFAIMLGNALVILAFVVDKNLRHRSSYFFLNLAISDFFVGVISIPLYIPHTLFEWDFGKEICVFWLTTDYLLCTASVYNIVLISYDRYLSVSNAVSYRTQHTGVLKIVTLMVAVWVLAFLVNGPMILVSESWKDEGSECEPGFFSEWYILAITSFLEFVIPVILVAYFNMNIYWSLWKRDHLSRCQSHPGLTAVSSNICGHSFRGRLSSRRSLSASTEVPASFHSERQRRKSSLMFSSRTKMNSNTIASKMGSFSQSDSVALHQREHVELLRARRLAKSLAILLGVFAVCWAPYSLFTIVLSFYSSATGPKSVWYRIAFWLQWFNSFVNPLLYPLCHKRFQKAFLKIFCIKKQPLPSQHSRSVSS
Data set [9] has as its target T2, hERG (KCNH2). Briefly: Inhibition of human ERG at 10 uM. The following applies: read-out: Activity.
Data set [10] concerns the target T3, Histamine H3 receptor (Rattus norvegicus, UniProt Q9QYN8). Briefly: Displacement of [3H]N-alpha-methylhistamine from rat histamine H3 receptor expressed in SK-N-MC cells. The class given is cell-based. A digest of the protocol:
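Membranes from homogenized SK-N-MC cells expressing the rat H3 receptor, in 50 mM Tris/5 mM EDTA pH 7.4. Incubated with 0.8 nM [3H]-Nα-methylhistamine ± compound for 60 min at 25 °C, then filtered and washed with ice-cold buffer. Nonspecific binding was defined with 10 μM histamine.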

The next data set addresses Histamine H1 receptor (Homo sapiens, UniProt P35367). Nature of the data set: Displacement of […] from histamine H1 receptor expressed in SK-N-MC cells. It is filed as cell-based.
Data set [11] deals with T3, Histamine H3 receptor. Briefly: Antagonist activity at rat H3 receptor expressed in SK-N-MC cells assessed as inhibition of forskolin-stimulated cAMP accumulation treated 10 min before histamine challenge. The following applies: read-out: pA2 (converted). The class given is functional, cell-based.
The target of another data set is T4, Cytochrome P450 1A2 (Homo sapiens, UniProt P05177).
T4 sequence (P05177 whole entry): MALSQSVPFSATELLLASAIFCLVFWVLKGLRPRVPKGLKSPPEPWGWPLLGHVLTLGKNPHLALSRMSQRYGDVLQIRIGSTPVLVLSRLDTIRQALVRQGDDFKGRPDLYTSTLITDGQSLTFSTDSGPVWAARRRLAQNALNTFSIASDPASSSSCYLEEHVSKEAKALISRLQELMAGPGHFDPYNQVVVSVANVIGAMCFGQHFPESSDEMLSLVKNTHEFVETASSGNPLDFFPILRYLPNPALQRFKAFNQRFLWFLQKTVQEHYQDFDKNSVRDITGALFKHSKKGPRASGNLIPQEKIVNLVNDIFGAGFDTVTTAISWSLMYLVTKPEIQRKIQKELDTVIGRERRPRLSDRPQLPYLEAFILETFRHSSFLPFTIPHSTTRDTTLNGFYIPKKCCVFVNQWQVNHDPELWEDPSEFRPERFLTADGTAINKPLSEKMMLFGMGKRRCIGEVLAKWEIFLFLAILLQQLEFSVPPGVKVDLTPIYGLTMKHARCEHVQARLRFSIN
Briefly: Inhibition of CPY1A2 at >40 uM.

Active and inactive are the calls of the source. The rule behind the calls is not given here. Where only a bound is given, the exact number is not on record here.

T1 sequence (Q9Y5N1 whole entry): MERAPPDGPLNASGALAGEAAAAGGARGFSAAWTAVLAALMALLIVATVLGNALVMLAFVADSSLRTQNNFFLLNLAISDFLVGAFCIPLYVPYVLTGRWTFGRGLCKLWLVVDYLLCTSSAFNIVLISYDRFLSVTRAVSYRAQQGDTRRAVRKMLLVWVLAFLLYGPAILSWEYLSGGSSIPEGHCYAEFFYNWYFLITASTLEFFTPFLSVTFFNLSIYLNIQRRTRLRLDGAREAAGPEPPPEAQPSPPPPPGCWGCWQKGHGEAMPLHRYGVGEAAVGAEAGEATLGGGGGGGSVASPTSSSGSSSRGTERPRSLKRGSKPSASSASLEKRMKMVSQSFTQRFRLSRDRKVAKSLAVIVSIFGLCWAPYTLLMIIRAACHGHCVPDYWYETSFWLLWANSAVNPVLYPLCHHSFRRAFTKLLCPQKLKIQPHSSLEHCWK
T3 sequence (Q9QYN8 whole entry): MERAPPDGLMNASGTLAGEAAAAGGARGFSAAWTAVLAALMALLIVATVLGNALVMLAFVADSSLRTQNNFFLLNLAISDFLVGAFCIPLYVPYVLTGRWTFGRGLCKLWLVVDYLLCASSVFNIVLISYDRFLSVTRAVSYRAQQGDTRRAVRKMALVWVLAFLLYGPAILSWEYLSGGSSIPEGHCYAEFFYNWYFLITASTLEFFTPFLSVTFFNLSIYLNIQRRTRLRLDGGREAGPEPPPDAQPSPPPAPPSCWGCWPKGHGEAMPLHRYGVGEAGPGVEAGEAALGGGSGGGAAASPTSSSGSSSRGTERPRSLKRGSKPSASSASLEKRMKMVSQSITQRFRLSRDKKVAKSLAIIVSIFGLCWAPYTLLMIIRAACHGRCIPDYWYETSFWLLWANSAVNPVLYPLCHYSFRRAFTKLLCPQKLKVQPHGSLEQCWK
Histamine H1 receptor, sequence (P35367 whole entry): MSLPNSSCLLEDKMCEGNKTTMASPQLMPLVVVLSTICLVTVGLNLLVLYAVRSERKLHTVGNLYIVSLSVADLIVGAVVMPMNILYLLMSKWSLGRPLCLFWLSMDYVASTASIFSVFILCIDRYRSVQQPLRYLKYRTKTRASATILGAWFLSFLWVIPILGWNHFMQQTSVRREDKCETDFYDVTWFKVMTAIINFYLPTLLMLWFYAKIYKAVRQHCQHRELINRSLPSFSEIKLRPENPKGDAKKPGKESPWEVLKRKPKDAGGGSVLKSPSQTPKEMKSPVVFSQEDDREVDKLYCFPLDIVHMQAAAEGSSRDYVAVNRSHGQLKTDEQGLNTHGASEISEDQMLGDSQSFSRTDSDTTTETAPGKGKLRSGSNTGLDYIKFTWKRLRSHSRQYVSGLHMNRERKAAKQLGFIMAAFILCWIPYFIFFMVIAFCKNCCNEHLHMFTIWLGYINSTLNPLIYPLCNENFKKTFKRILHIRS
Cytochrome P450 2C9, sequence (P11712 whole entry): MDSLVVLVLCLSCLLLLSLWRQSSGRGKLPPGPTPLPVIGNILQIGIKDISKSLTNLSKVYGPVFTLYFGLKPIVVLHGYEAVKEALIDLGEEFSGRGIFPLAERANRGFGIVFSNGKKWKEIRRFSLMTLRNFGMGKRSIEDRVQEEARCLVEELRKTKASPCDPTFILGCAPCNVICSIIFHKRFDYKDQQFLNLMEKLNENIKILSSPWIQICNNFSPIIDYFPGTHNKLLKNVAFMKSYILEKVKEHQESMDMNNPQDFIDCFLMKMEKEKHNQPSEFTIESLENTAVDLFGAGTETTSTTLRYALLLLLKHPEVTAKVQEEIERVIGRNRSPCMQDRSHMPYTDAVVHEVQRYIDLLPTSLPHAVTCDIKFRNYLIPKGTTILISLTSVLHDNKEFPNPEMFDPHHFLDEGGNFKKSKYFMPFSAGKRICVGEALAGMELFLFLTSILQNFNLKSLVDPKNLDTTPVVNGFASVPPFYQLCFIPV

What is called Ki is the equilibrium dissociation constant of an inhibitor or competing ligand from its target. Low readings indicate a stronger hold on the target, high ones a looser hold on the target. `C(#Cc1ccc(CN2CCCCC2)cc1)CCN1CCSCC1`: at Histamine H3 receptor [1], the inhibitory constant (Ki) is 3.8 nM.
The same measure, in the same setting: for `C(#Cc1ccc(CN2CCN(Cc3ccccc3)CC2)cc1)CCN1CCCCC1` the value was 1.91 nM; for `CN1CCN(Cc2ccc(C#CCCN3CCCCC3)cc2)CC1`, 0.977 nM.
In the case of `C(#Cc1ccc(CN2CCCCC2)cc1)CCN1CCCCC1`, affinity at Histamine H3 receptor [1] was put at a Ki of 0.513 nM. Besides, the Kb at Histamine H3 receptor [2] was 0.148 nM.
`C(#Cc1ccc(CN2CCCCC2)cc1)CCN1CCOCC1`: affinity at Histamine H3 receptor [1] was put at a Ki of 5.01 nM.
A word on the ED50: it is the dose at which the effect has come halfway, by size or by number of responders. Usually half-life stands for the time in which the quantity being followed falls by half. Low readings indicate rapid decline, high ones slow decline. As a reminder, the bioavailability is the share of a dose that reaches the circulation, judged against a reference dose that is usually intravenous. A lower bioavailability goes with poor availability. In the case of `C(#Cc1cccc(CN2CCOCC2)c1)CCN1CCCCC1`, the “inhibition (INH)” value against Cytochrome P450 2D6, against Cytochrome P450 2C9, at Cytochrome P450 3A4, against Cytochrome P450 2C19 and against Cytochrome P450 1A2 was “Not Active” in each case. The same compound displayed an ED50 in the data set with Rattus norvegicus [3] of 6.5 mg/kg. Also, the half-life in data set [4] was 90 min. Further, the inhibition at 3 µM on hERG (KCNH2) [5] is 8.3%. The compound also yielded a bioavailability in data set [6] of 11%. The result in the data set with Rattus norvegicus [7] was Active. Also, the result in the data set with Rattus norvegicus [8] was inactive. Also, the Ki was above 10 µM at Histamine H4 receptor, 7.08 nM at Histamine H3 receptor [10] and above 10 µM on Histamine H1 receptor. The inhibition at 10 µM on hERG (KCNH2) [9] is 13.7%. The Kb on Histamine H3 receptor [11] is 4.68 nM.
In turn, `CCN(CC)CCC#Cc1ccc(CN2CCCCC2)cc1` showed an inhibition constant (Ki) at Histamine H3 receptor [1] of 1.35 nM.
`C(#Cc1cccc(CN2CCCC2)c1)CCN1CCCCC1` had a Ki on Histamine H3 receptor [1] of 81.3 nM.
For the compound `C(#Cc1ccc(CN2CCCCC2)cc1)CCN1CCCC1`, the affinity on Histamine H3 receptor [1], expressed as Ki, was 0.676 nM.
Take `C(#Cc1cccc(CN2CCCCC2)c1)CCN1CCCCC1`: the inhibition constant (Ki) at Histamine H3 receptor [1] was 0.776 nM. Further, the Kb on Histamine H3 receptor [2] was 0.0813 nM.
The compound `CN(C)Cc1ccc(C#CCCN2CCCCC2)cc1` gave an inhibition constant (Ki) on Histamine H3 receptor [1] of 0.912 nM.
For the compound `NC(=O)C1CCN(Cc2cccc(C#CCCN3CCCCC3)c2)CC1`, the affinity at Histamine H3 receptor [1], expressed as Ki, was 0.55 nM.
For the compound `C(#Cc1ccc(CN2CCC(Cc3ccccc3)CC2)cc1)CCN1CCCCC1`, on Histamine H3 receptor [1], the Ki was 3.47 nM.
With `CN1CCN(Cc2cccc(C#CCCN3CCCCC3)c2)CC1`, on Histamine H3 receptor [1], the inhibition constant (Ki) is 0.724 nM. This Ki is about 4.8-fold lower than that of the compound before.
Still for that read-out and setting: as for `C(#Cc1ccc(CN2CCCC2)cc1)CCN1CCCCC1`, the figure is 0.617 nM.
For `CC(C)N1CCN(Cc2ccc(C#CCCN3CCCCC3)cc2)CC1`, the affinity at Histamine H3 receptor [1], expressed as Ki, was 0.871 nM.
For the compound `NC(=O)C1CCN(Cc2ccc(C#CCCN3CCCCC3)cc2)CC1`, the Ki on Histamine H3 receptor [1] was 0.759 nM.
`C(#Cc1ccc(CN2CCOCC2)cc1)CCN1CCCCC1` gave a Ki at Histamine H3 receptor [1] of 1.74 nM. For the same compound, at Histamine H3 receptor [2], the Kb was 3.24 nM.
As for `C(#Cc1ccccc1CN1CCCCC1)CCN1CCCCC1`, the affinity on Histamine H3 receptor [1] corresponds to a Ki of 83.2 nM.
As for `CN1CCN(CCC#Cc2ccc(CN3CCCCC3)cc2)CC1`, the Ki at Histamine H3 receptor [1] is 5.25 nM.
In turn, `C(#Cc1cccc(CN2CCCCC2)c1)CCN1CCOCC1` had a Ki at Histamine H3 receptor [1] of 14.5 nM.
With `OC1CCN(Cc2ccc(C#CCCN3CCCCC3)cc2)CC1`, the Ki at Histamine H3 receptor [1] was 0.891 nM.

For the origin of these results see ChEMBL document CHEMBL1154085, “Diamine-based human histamine H3 receptor antagonists: (4-aminobutyn-1-yl)benzylamines” (Eur J Med Chem, 2009).
